We go through two molecules from ChEMBL document CHEMBL5046302, “Identification and Evaluation of Brominated Carbazoles as a Novel Antibiotic Adjuvant Scaffold in MRSA” (2022).

Holding throughout (format): functional
Test [1] concerns Staphylococcus aureus. Briefly: Upregulation of mecA gene expression in methicillin-resistant Staphylococcus aureus COL at 50 uM by RT-PCR method.
The subject of test [2] is Staphylococcus aureus. Briefly: Potentiation of oxacillin induced antibacterial activity against methicillin-resistant Staphylococcus aureus assessed as fold decrease in mecA gene expression at 50 uM by RT-qPCR analysis. In a few lines:
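Fold dampening is the relative mRNA level of the gene, normalised to 16S rRNA, in oxacillin-treated cells divided by that in cells cotreated with oxacillin plus carbazole. Carbazole was used at 25 or 50 μM, as given in each line.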

For test [3], the system named is Staphylococcus aureus. Briefly: Potentiation of oxacillin induced antibacterial activity against methicillin-resistant Staphylococcus aureus USA300 harboring stk1 deletion mutant co-transfected with a plasmid bearing stk1 assessed as fold change in oxacillin MIC at 50 uM after 18 hrs by CLSI protocol based broth microdilution assay.
Test [4] deals with Staphylococcus aureus. The experiment in a line: Potentiation of ampicillin induced antibacterial activity against methicillin-resistant Staphylococcus aureus ATCC 43300 assessed as ampicillin MIC at 25 uM after 18 hrs by CLSI protocol based broth microdilution assay.
Test [5] deals with Staphylococcus aureus. Briefly: Potentiation of oxacillin induced antibacterial activity against methicillin-resistant Staphylococcus aureus USA300 harboring stk1 deletion mutant co-transfected with a plasmid bearing stk1 assessed as oxacillin MIC at 25 uM after 18 hrs by CLSI protocol based broth microdilution assay.
The test system of test [6] is Staphylococcus aureus. The experiment in a line: Potentiation of ceftazidime induced antibacterial activity against methicillin-resistant Staphylococcus aureus COL assessed as ceftazidime MIC at 25 uM after 18 hrs by CLSI protocol based broth microdilution assay.
Test [7] deals with Staphylococcus aureus. Briefly: Potentiation of oxacillin induced antibacterial activity against methicillin-resistant Staphylococcus aureus USA100 assessed as fold change in oxacillin MIC at 25 uM after 18 hrs by CLSI protocol based broth microdilution assay.
Test [8] concerns Staphylococcus aureus. The experiment in a line: Potentiation of methicillin induced antibacterial activity against methicillin-resistant Staphylococcus aureus USA300 assessed as fold change in methicillin MIC at 25 uM after 18 hrs by CLSI protocol based broth microdilution assay.
Test [9] relates to Staphylococcus aureus. The experiment in a line: Potentiation of ampicillin induced antibacterial activity against methicillin-resistant Staphylococcus aureus USA300 assessed as ampicillin MIC at 25 uM after 18 hrs by CLSI protocol based broth microdilution assay.
In test [10] the test system is Staphylococcus aureus. Briefly: Potentiation of oxacillin induced antibacterial activity against methicillin-resistant Staphylococcus aureus USA300 harboring stk1 deletion mutant assessed as fold change in oxacillin MIC at 25 uM after 18 hrs by CLSI protocol based broth microdilution assay.
For test [11], the system named is Staphylococcus aureus. The experiment in a line: Upregulation of mecA gene expression in methicillin-resistant Staphylococcus aureus USA100 at 25 uM by RT-PCR method.
Test [12] relates to Staphylococcus aureus. The experiment in a line: Potentiation of ceftazidime induced antibacterial activity against methicillin-resistant Staphylococcus aureus USA300 assessed as ceftazidime MIC at 25 uM after 18 hrs by CLSI protocol based broth microdilution assay.

Calls of active or inactive are those of the source. No cut-off for these calls is given here.

For the molecule `Brc1cccc2c1[nH]c1ccccc12`, the outcome in the test with Staphylococcus aureus [1] was inactive. Further, the “fold change (FC)” value in the test on Staphylococcus aureus [2] is given as 1.39; in the test on Staphylococcus aureus [3], 4.

As for `Brc1cccc2[nH]c3ccccc3c12`, the minimum inhibitory concentration (MIC) with Staphylococcus aureus [4] was found to be 16 µg/mL; with Staphylococcus aureus [5], 0.5 µg/mL; with Staphylococcus aureus [6], 1020 µg/mL; in the test with Staphylococcus aureus [9], 2 µg/mL; with Staphylococcus aureus [12] it was 256 µg/mL. For the same molecule, the entries for the “fold change (FC)” value in the test on Staphylococcus aureus [7], with Staphylococcus aureus [8] and in the test on Staphylococcus aureus [10] were 16, 4 and 1, respectively. Further, the result in the test with Staphylococcus aureus [11] was inactive.
